According to ChEMBL document CHEMBL1926565, “Synthesis, antiproliferative activities and telomerase inhibition evaluation of novel asymmetrical 1,2-disubstituted amidoanthraquinone derivatives” (Eur J Med Chem, 2012):
Activity calls are given as the source filed them. No cut-off for these calls is given here.

What was measured:
SK-MEL-28 = assay: Cytotoxicity against human SK-MEL-28 cells assessed as cellular growth at 10 uM; assay type: functional
Procedure, shortened: (§1)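 Single-dose screen run by the NCI across its 60-human-tumour-cell-line panel; growth recorded for each cell line.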

SK-MEL-5 = assay: Cytotoxicity against human SK-MEL-5 cells assessed as cellular growth at 10 uM; assay type: functional
UACC-62 = assay: Cytotoxicity against human UACC62 cells assessed as cellular growth at 10 uM; assay type: functional
IGROV-1 = assay: Cytotoxicity against human IGROV1 cells assessed as cellular growth at 10 uM; assay type: functional; procedure, shortened: as §1
OVCAR-3 = assay: Cytotoxicity against human OVCAR3 cells assessed as cellular growth at 10 uM; assay type: functional; procedure, shortened: as §1
OVCAR-4 = assay: Cytotoxicity against human OVCAR4 cells assessed as cellular growth at 10 uM; assay type: functional; procedure, shortened: as §1
OVCAR-5 = assay: Cytotoxicity against human OVCAR5 cells assessed as cellular growth at 10 uM; assay type: functional; procedure, shortened: as §1
NCI/ADR-RES = assay: Cytotoxicity against human NCI/ADR-RES cells assessed as cellular growth at 10 uM; assay type: functional; procedure, shortened: as §1
786-0 = assay: Cytotoxicity against human 786-0 cells assessed as cellular growth at 10 uM; assay type: functional; procedure, shortened: as §1
A498 = assay: Cytotoxicity against human A498 cells assessed as cellular growth at 10 uM; assay type: functional; procedure, shortened: as §1
ACHN = assay: Cytotoxicity against human ACHN cells assessed as cellular growth at 10 uM; assay type: functional; procedure, shortened: as §1
SN12C = assay: Cytotoxicity against human SN12C cells assessed as cellular growth at 10 uM; assay type: functional
TK-10 = assay: Cytotoxicity against human TK10 cells assessed as cellular growth at 10 uM; assay type: functional
UO-31 = assay: Cytotoxicity against human UO31 cells assessed as cellular growth at 10 uM; assay type: functional
DU-145 = assay: Cytotoxicity against human DU145 cells assessed as cellular growth at 10 uM; assay type: functional; procedure, shortened: as §1
MCF7 = assay: Cytotoxicity against human MCF7 cells assessed as cellular growth at 10 uM; assay type: functional; procedure, shortened: as §1
MDA-MB-231 = assay: Cytotoxicity against human MDA-MB-231 cells assessed as cellular growth at 10 uM; assay type: functional; procedure, shortened: as §1
[1] = Cytotoxicity against human Hs 578T cells assessed as cellular growth at 10 uM; assay type: functional; procedure, shortened: as §1
BT-549 = assay: Cytotoxicity against human BT549 cells assessed as cellular growth at 10 uM; assay type: functional; procedure, shortened: as §1
MDA-MB-468 = assay: Cytotoxicity against human MDA-MB-468 cells assessed as cellular growth at 10 uM; assay type: functional; procedure, shortened: as §1
PC-3 = assay: Cytotoxicity against human PC3 cells after 48 hrs by SRB assay; assay type: functional, cell-based; settings: PC-3, 48 h
Procedure, shortened: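 PC-3 cells grown in RPMI1640 with 10% FBS at 37 °C, 5% CO₂. Seeded in medium with 5% FBS; after 24 h, one plate fixed with 10% TCA as T₀. Compound or 0.1% DMSO vehicle added for 48 h, then TCA fixation and 0.4% SRB in 1% acetic acid. Dye solubilized in 10 mM Trizma base, absorbance read at 515 nm. IC50 is the concentration giving 50% reduction of the protein gain in controls.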

CCRF-CEM = assay: Cytotoxicity against human CCRF-CEM cells assessed as cellular growth at 10 uM; assay type: functional; procedure, shortened: as §1
[2] = target: Telomerase reverse transcriptase (Homo sapiens) (UniProt O14746); assay: Inhibition of telomerase activity in human H1299 cell free extract at 10 uM by modified TRAP assay
Procedure, shortened: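 TRAP assay using total cell lysate from H1299 lung cancer cells as the telomerase source, with protein measured against BSA standards. Compounds tested at 10 µM. Controls were lysate without inhibitor (positive) and RNase A-treated extract without inhibitor (negative).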

HL-60(TB) = assay: Cytotoxicity against human HL-60(TB) cells assessed as cellular growth at 10 uM; assay type: functional; procedure, shortened: as §1
MOLT-4 = assay: Cytotoxicity against human MOLT4 cells assessed as cellular growth at 10 uM; assay type: functional; procedure, shortened: as §1
SR = assay: Cytotoxicity against human SR cells assessed as cellular growth at 10 uM; assay type: functional
EKVX = assay: Cytotoxicity against human EKVX cells assessed as cellular growth at 10 uM; assay type: functional; procedure, shortened: as §1
HOP-62 = assay: Cytotoxicity against human HOP62 cells assessed as cellular growth at 10 uM; assay type: functional; procedure, shortened: as §1
HOP-92 = assay: Cytotoxicity against human HOP92 cells assessed as cellular growth at 10 uM; assay type: functional; procedure, shortened: as §1
NCI-H226 = assay: Cytotoxicity against human NCI-H226 cells assessed as cellular growth at 10 uM; assay type: functional; procedure, shortened: as §1
NCI-H23 = assay: Cytotoxicity against human NCI-H23 cells assessed as cellular growth at 10 uM; assay type: functional; procedure, shortened: as §1
NCI-H322M = assay: Cytotoxicity against human NCI-H322M cells assessed as cellular growth at 10 uM; assay type: functional; procedure, shortened: as §1
NCI-H460 = assay: Cytotoxicity against human NCI-H460 cells assessed as cellular growth at 10 uM; assay type: functional; procedure, shortened: as §1
NCI-H522 = assay: Cytotoxicity against human NCI-H522 cells assessed as cellular growth at 10 uM; assay type: functional; procedure, shortened: as §1
HCC 2998 = assay: Cytotoxicity against human HCC2998 cells assessed as cellular growth at 10 uM; assay type: functional; procedure, shortened: as §1
HCT-116 = assay: Cytotoxicity against human HCT116 cells assessed as cellular growth at 10 uM; assay type: functional; procedure, shortened: as §1
HCT-15 = assay: Cytotoxicity against human HCT15 cells assessed as cellular growth at 10 uM; assay type: functional; procedure, shortened: as §1
HT-29 = assay: Cytotoxicity against human HT-29 cells assessed as cellular growth at 10 uM; assay type: functional; procedure, shortened: as §1
KM12 = assay: Cytotoxicity against human KM12 cells assessed as cellular growth at 10 uM; assay type: functional; procedure, shortened: as §1
SW-620 = assay: Cytotoxicity against human SW620 cells assessed as cellular growth at 10 uM; assay type: functional
SF-268 = assay: Cytotoxicity against human SF268 cells assessed as cellular growth at 10 uM; assay type: functional; procedure, shortened: as §1
SF-295 = assay: Cytotoxicity against human SF295 cells assessed as cellular growth at 10 uM; assay type: functional; procedure, shortened: as §1
SF-539 = assay: Cytotoxicity against human SF539 cells assessed as cellular growth at 10 uM; assay type: functional; procedure, shortened: as §1
SNB-19 = assay: Cytotoxicity against human SNB19 cells assessed as cellular growth at 10 uM; assay type: functional
SNB-75 = assay: Cytotoxicity against human SNB75 cells assessed as cellular growth at 10 uM; assay type: functional
U-251 = assay: Cytotoxicity against human U251 cells assessed as cellular growth at 10 uM; assay type: functional
LOX IMVI = assay: Cytotoxicity against human LOXIMVI cells assessed as cellular growth at 10 uM; assay type: functional; procedure, shortened: as §1
Malme-3M = assay: Cytotoxicity against human MALME-3M cells assessed as cellular growth at 10 uM; assay type: functional; procedure, shortened: as §1
M14 = assay: Cytotoxicity against human M14 cells assessed as cellular growth at 10 uM; assay type: functional; procedure, shortened: as §1
MDA-MB-435 = assay: Cytotoxicity against human MDA-MB-435 cells assessed as cellular growth at 10 uM; assay type: functional; procedure, shortened: as §1
SK-MEL-2 = assay: Cytotoxicity against human SK-MEL-2 cells assessed as cellular growth at 10 uM; assay type: functional; procedure, shortened: as §1
[3] = Growth of human H1299 cells at 100 uM 48 hrs by MTT assay; settings: NCI-H1299, 48 h
[4] = Growth of human H1299 cells at 1 uM after 48 hrs by MTT assay; settings: NCI-H1299, 48 h
[5] = Growth of human H1299 cells at 10 uM after 48 hrs by MTT assay; settings: NCI-H1299, 48 h
[6] = target: Telomerase reverse transcriptase (Homo sapiens) (UniProt O14746); assay: Residual activity of human TERT in H1299 cells at 1 uM after 24 hrs by SEAP reporter gene assay
[7] = target: Telomerase reverse transcriptase (Homo sapiens) (UniProt O14746); assay: Residual activity of human TERT in H1299 cells at 10 uM after 24 hrs by SEAP reporter gene assay
[8] = target: Telomerase reverse transcriptase (Homo sapiens) (UniProt O14746); assay: Residual activity of human TERT in H1299 cells at 100 uM after 24 hrs by SEAP reporter gene assay

Sequence of Telomerase reverse transcriptase (Homo sapiens) (O14746 whole entry): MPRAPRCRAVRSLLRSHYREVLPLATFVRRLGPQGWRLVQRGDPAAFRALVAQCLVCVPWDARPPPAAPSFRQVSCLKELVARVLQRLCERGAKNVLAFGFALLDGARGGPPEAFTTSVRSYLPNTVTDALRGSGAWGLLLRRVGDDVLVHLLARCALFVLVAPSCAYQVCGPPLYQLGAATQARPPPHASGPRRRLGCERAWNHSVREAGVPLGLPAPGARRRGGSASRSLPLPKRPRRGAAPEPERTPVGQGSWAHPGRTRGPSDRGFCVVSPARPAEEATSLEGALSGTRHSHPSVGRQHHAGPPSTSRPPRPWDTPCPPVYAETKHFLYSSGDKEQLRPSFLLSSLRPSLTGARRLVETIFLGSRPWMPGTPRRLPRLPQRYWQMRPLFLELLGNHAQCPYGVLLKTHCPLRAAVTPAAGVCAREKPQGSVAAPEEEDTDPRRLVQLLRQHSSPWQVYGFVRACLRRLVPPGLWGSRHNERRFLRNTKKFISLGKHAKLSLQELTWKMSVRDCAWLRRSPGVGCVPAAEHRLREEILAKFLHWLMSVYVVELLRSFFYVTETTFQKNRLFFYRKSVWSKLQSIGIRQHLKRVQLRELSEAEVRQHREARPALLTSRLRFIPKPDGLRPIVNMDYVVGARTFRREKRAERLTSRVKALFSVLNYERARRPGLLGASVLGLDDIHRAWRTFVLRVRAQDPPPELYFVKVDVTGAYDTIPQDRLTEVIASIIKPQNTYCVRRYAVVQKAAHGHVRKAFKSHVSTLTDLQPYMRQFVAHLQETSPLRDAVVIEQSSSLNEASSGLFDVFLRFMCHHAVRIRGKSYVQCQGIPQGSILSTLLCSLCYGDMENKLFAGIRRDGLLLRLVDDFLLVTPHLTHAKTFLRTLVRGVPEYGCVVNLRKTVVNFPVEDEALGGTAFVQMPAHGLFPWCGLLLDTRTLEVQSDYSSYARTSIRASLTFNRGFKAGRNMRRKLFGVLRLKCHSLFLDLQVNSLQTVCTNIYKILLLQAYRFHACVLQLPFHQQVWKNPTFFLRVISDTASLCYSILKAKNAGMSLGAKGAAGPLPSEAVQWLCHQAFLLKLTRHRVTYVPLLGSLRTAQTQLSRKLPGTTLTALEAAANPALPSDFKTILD

O=C(CCl)Nc1ccc2c(c1NC(=O)Cc1ccccc1)C(=O)c1ccccc1C2=O
Activity (SK-MEL-28): 88.68% | Activity (SK-MEL-5): 51.32% | Activity (UACC-62): 59.67% | Activity (IGROV-1): 41.03% | Activity (OVCAR-3): 86.38% | Activity (OVCAR-4): 80.4% | Activity (OVCAR-5): 119.04% | Activity (NCI/ADR-RES): 86.87% | Activity (786-0): 97.26% | Activity (A498): 91.79% | Activity (ACHN): 79.64% | Activity (SN12C): 79.93% | Activity (TK-10): 120.81% | Activity (UO-31): 58.19% | Activity (DU-145): 85.83% | Activity (MCF7): 51% | Activity (MDA-MB-231): 82.04% | Activity [1]: 66.65% | Activity (BT-549): 79.78% | Activity (MDA-MB-468): 51.02% | IC50 (PC-3): > 20 µM | Activity (CCRF-CEM): 33.97% | inhibition [2]: inactive | Activity (HL-60(TB)): 41.36% | Activity (MOLT-4): 11.4% | Activity (SR): -31.25% | Activity (EKVX): 102.08% | Activity (HOP-62): 115.67% | Activity (HOP-92): 73.63% | Activity (NCI-H226): 80.49% | Activity (NCI-H23): 64.75% | Activity (NCI-H322M): 104.38% | Activity (NCI-H460): 104.5% | Activity (NCI-H522): 43.37% | Activity (HCC 2998): 94.74% | Activity (HCT-116): 67.55% | Activity (HCT-15): 68.55% | Activity (HT-29): 88.84% | Activity (KM12): 80.59% | Activity (SW-620): 83.41% | Activity (SF-268): 80.14% | Activity (SF-295): 98.48% | Activity (SF-539): 107.09% | Activity (SNB-19): 124.27% | Activity (SNB-75): 109.14% | Activity (U-251): 66.17% | Activity (LOX IMVI): 36.29% | Activity (Malme-3M): 47.07% | Activity (M14): 87.1% | Activity (MDA-MB-435): 80.4% | Activity (SK-MEL-2): -6.49% | growth, % of control at 100 µM [3]: 3% | growth, % of control at 1 µM [4]: 81% | growth, % of control at 10 µM [5]: 5% | residual activity [6]: 84% | residual activity [7]: 9% | residual activity [8]: 7%

O=C(CCl)Nc1ccc2c(c1NC(=O)c1ccco1)C(=O)c1ccccc1C2=O
IC50 (PC-3): 2.44 µM | inhibition [2]: inactive | growth, % of control at 100 µM [3]: 2% | growth, % of control at 1 µM [4]: 80% | growth, % of control at 10 µM [5]: 0% | residual activity [6]: 84% | residual activity [7]: 2% | residual activity [8]: 2%

O=C(CCl)Nc1ccc2c(c1NC(=O)c1ccc(C(F)(F)F)cc1)C(=O)c1ccccc1C2=O
IC50 (PC-3): 6.67 µM | inhibition [2]: inactive | growth, % of control at 100 µM [3]: 0% | growth, % of control at 1 µM [4]: 86% | growth, % of control at 10 µM [5]: 6% | residual activity [6]: 85% | residual activity [7]: 8% | residual activity [8]: 6%

Cc1ccc(C(=O)Nc2c(NC(=O)CN3CCN(c4ncccn4)CC3)ccc3c2C(=O)c2ccccc2C3=O)cc1
IC50 (PC-3): > 20 µM | inhibition [2]: inactive | growth, % of control at 100 µM [3]: 59% | growth, % of control at 1 µM [4]: 102% | growth, % of control at 10 µM [5]: 91% | residual activity [6]: 87% | residual activity [7]: 79% | residual activity [8]: 19%

O=C(CCl)Nc1ccc2c(c1NC(=O)COc1ccccc1)C(=O)c1ccccc1C2=O
IC50 (PC-3): > 20 µM | inhibition [2]: inactive | growth, % of control at 100 µM [3]: 4% | growth, % of control at 1 µM [4]: 101% | growth, % of control at 10 µM [5]: 66% | residual activity [6]: 82% | residual activity [7]: 72% | residual activity [8]: 4%
